TAAR1 antagonist: human TAAR1 antagonism; inhibition, % at 3 µM; CHO RD-HGA16 TAAR1, Fluo-8 calcium fluorescence, antagonist; AID 624466; actives 1.5% (n = 360,000);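 active means inhibition above a per-plate cutoff, the mean inhibition of test compounds on that plate plus 3 SD, cut at about 49% in these data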
Target sequence (Q96RJ0 whole entry, looked up): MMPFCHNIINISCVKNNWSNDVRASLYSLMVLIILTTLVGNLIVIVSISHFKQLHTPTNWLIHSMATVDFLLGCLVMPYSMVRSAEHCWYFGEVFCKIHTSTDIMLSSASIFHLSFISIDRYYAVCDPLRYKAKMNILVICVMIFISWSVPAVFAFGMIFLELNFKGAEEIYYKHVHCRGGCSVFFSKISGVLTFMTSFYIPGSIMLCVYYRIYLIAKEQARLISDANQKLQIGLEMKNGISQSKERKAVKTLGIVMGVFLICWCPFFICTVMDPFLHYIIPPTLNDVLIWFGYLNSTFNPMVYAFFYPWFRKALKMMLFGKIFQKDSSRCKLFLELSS
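Assay system: CHO-derived RD-HGA16 cells stably expressing human TAAR1 plus Gα16. Timing: 140 s kinetic read after compound, 140 s after agonist. Technique: kinetic Fluo-8 calcium fluorescence measurement. Measure: % inhibition of agonist calcium response.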
CHRM1 agonist: agonists of human M1 muscarinic receptor | CHO-K1 hM1, Fluo-8 calcium fluorescence, agonist mode; 0% DMSO, 100% acetylcholine EC100 | activation, % at 3 µM | actives 0.33% (n = 360,000) | AID 588814 | P11229;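 active means activation above the run's mean compound activation plus 3 SD, cut at about 16% in these data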;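 further: peak over basal fluorescence ratio within a 140 s kinetic read after compound addition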
TAAR1 ag: agonists of human TAAR1. Q96RJ0. actives 0.99% (n = 360,000). CHO RD-HGA16 TAAR1, Fluo-8 calcium fluorescence; vehicle wells 0%, saturating PEA agonist 100%. activation, % at 3 µM;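 active means activation above the mean activation of all test compounds in the run plus 3 SD, cut at about 38% in these data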
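Test system: RD-HGA16 (CHO) cells co-expressing Gα16 and hTAAR1 | Doses: Single dose, 3 µM | Schedule: 17-24 h seeding, 75 min 37 °C dye, 30 min RT | Evaluation: % activation from peak over basal fluorescence ratio, DMSO-to-PEA scaled | Technique: Kinetic Fluo-8 calcium fluorescence | Benchmarks: Low control DMSO, high control PEA (EC100)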
HTR2A ag: agonists of mouse serotonin 5-HT2A receptor (HTR2A) | P35363 | CHO-K1 mHTR2A beta-arrestin complementation, luminescence; percent of 30 µM serotonin response | activation, % at 7.6 µM | actives 0.66% (n = 360,000);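 active means activation above a run cutoff, the mean activation of all tested compounds plus 3 SD, cut at about 14% in these data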
M1 PAM: potentiates human M1 receptor response to acetylcholine | actives 0.088% (n = 360,000) | P11229 | CHO-K1 hM1, Fluo-8 calcium fluorescence, ACh EC20; 0% = ACh EC20, 100% = maximal ACh | AID 588819 | activation, % at 3 µM; in the data active means activation above about 19%, passing the limit was not always enough
M1 antag: blocks human M1 muscarinic receptor | inhibition, % at 3 µM | actives 1.3% (n = 360,000) | AID 588852 | CHO-K1 hM1, Fluo-8 calcium fluorescence, ACh EC80 antagonist;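 active means percent inhibition above its own plate's cutoff, namely the mean of that plate's compound wells plus 3 SD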;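 further: peak over basal fluorescence ratio during 140 s after agonist addition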
nonsel antag count: counter-screen for TAAR1 antagonists: nonselective antagonists | actives 77% (n = 2,400) | inhibition, % at 3 µM | shares compounds with TAAR1 antagonist | counterscreen cell line, calcium fluorescence, antagonist mode; in the data active means inhibition above about 22%;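 further: CHO-Ga16 host cells stimulated with ATP at an EC80 level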
TAAR1 antag conf: human TAAR1 antagonism, confirmed. shares compounds with TAAR1 antagonist. TAAR1-expressing cells, fluorescence antagonist read-out. inhibition, % at 3 µM. actives 40% (n = 2,400); in the data active means inhibition above about 49%;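 further: CHO-Ga16 host cells challenged with agonist PEA near its EC80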
Ga16 ag counter: counter-screen for TAAR1 antagonists: nonselective Ga16 agonists; shares compounds with TAAR1 antagonist; Ga16-expressing cells, calcium fluorescence, agonist counterscreen; activation, % at 3 µM; actives 18% (n = 2,400); in the data active means activation above about 12%
TAAR1 ag counter: counter-screen for human TAAR1 antagonists: TAAR1 agonists; actives 2% (n = 2,400); shares compounds with TAAR1 antagonist; activation, % at 3 µM; hTAAR1 cell line, fluorescence activation, agonist mode; in the data active means activation above about 37%;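 further: CHO cells stably expressing TAAR1 with calcium dye readout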
Numbers stand for hits. Most compounds without a hit are left out; they make up all but 3.9% or so of the library.

Screening CC(OC(=O)CNC(=O)COc1ccccc1)C(=O)N(C)Cc1ccccc1 (configuration not stated) returned TAAR1 antagonist inactive, CHRM1 agonist inactive, TAAR1 ag inactive, HTR2A ag inactive, M1 PAM inactive and M1 antag inactive.
Screening CN(C)C(CNC(=O)C1CC(=O)N(Cc2ccccc2)C1)c1ccccc1 (configuration not stated) returned TAAR1 antagonist inactive, CHRM1 agonist inactive, TAAR1 ag inactive, HTR2A ag inactive, M1 PAM inactive and M1 antag inactive.
For COCCN(CC(=O)Nc1cccc(C)c1C)C(=O)c1cc(-c2ccncc2)nc2ccccc12 the results were TAAR1 antagonist 74, CHRM1 agonist inactive, TAAR1 ag inactive, HTR2A ag inactive, M1 PAM inactive, M1 antag 34, nonsel antag count 31, TAAR1 antag conf 56, Ga16 ag counter inactive and TAAR1 ag counter inactive.
Screening CCOc1cc(/C=N/NC(=O)C(=O)NCc2ccc3c(c2)OCO3)ccc1OCC(=O)N1CCOCC1 returned TAAR1 antagonist inactive, CHRM1 agonist inactive, TAAR1 ag inactive, HTR2A ag inactive, M1 PAM inactive and M1 antag inactive.
For Cc1csc(NC(=O)CCCSc2nc3ccccc3s2)n1 the results were TAAR1 antagonist inactive, CHRM1 agonist inactive, TAAR1 ag inactive, HTR2A ag inactive, M1 PAM inactive and M1 antag inactive.
CCN(CC)S(=O)(=O)c1ccc(NC(=O)c2cc(-c3cccs3)nc3ccccc23)cc1 was read as TAAR1 antagonist 60, CHRM1 agonist inactive, TAAR1 ag inactive, HTR2A ag inactive, M1 PAM inactive, M1 antag inactive, nonsel antag count 29, TAAR1 antag conf inactive, Ga16 ag counter inactive and TAAR1 ag counter inactive.
`CCOC(=O)C1=C(COC(=O)Cc2ccc(Cl)cc2)NC(=O)NC1C` (configuration not stated) gave TAAR1 antagonist 60.2, CHRM1 agonist inactive, TAAR1 ag inactive, HTR2A ag inactive, M1 PAM inactive, M1 antag inactive, nonsel antag count 24.6, TAAR1 antag conf inactive, Ga16 ag counter inactive and TAAR1 ag counter inactive.
For CCOC(=O)N1CCN(C(=O)C[C@H]2C[C@@]3(C(=O)OC)C(=C[C@H](COCc4ccccc4)O[C@@H]3C)N(Cc3ccc4c(c3)OCO4)C2=O)CC1 the results were TAAR1 antagonist inactive and TAAR1 ag inactive.
`O=S(=O)(Nc1nc2ccccc2[nH]1)c1ccccc1` gave TAAR1 antagonist inactive, CHRM1 agonist inactive, TAAR1 ag inactive, HTR2A ag inactive, M1 PAM inactive and M1 antag inactive.
Screening CC(C)N=C1SC(CC(=O)Nc2ccccc2)C(=O)N1C(C)C (configuration not stated) returned TAAR1 antagonist 57, CHRM1 agonist inactive, TAAR1 ag inactive, HTR2A ag inactive, M1 PAM inactive, M1 antag 26, nonsel antag count 35, TAAR1 antag conf inactive, Ga16 ag counter inactive and TAAR1 ag counter inactive.
Screening COc1ccc(-c2cc(C(=O)NCc3ccco3)c3ccccc3n2)cc1OC returned TAAR1 antagonist inactive, CHRM1 agonist inactive, TAAR1 ag inactive, HTR2A ag inactive, M1 PAM inactive and M1 antag inactive.
`C[C@@H]1CN([C@H](C)CO)C(=O)CCCn2cc(nn2)CO[C@H]1CN(C)C(=O)C1CC1` gave TAAR1 antagonist inactive, CHRM1 agonist inactive, TAAR1 ag inactive, HTR2A ag inactive, M1 PAM inactive and M1 antag inactive.
`CC(OC(=O)c1ccccc1Nc1ccc(SC(F)F)cc1)C(N)=O` (configuration not stated) gave TAAR1 antagonist inactive, CHRM1 agonist inactive, TAAR1 ag inactive, HTR2A ag inactive, M1 PAM inactive and M1 antag inactive.

Source: PubChem BioAssay
